In PubChem BioAssay:
Activity calls are given as the source filed them.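 The calls were made as follows, unless noted: active = GFP response above 150% of the DMSO level; inconclusive = fewer than 70 events counted for a yeast strain; inactive = the rest.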

Experiments:
[1] = hit retest on RPL19A-GFP reporter strain – cell-based, S. cerevisiae, flow cytometry, cherry picks, mother/daughter gates, confirmation (AID 2270;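 active = GFP response below 50% of the DMSO control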); conditions: 3 h, at 10 µM, stronger effect = lower value, 100 = same GFP as DMSO wells
[2] = yeast TOR pathway reporter LAP4-GFP change – cell-based, cherry picks, flow cytometry, mother/daughter gates, confirmation (AID 2271;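 active = GFP response above 150% of the DMSO control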;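 also: ratio of sample to DMSO plate mean so 100% equals DMSO level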); conditions: S. cerevisiae LAP4-GFP strain, 3 h, at 10 µM, stronger effect = higher value, 100 means same as DMSO control
In short: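 System: GFP-fusion yeast strain | Input: Yeast cells seeded at OD600 of 0.2 | Technique: HT flow cytometry, GFP fluorescence channel | Read-out: % GFP response vs DMSO | Dosing: Single test-compound dose, 10 µM final | Controls: Positive rapamycin (400 ng/mL), negative DMSO | Times: 3 h treatment at 30 °C with rotation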

[3] = TOR pathway reporter MEP2-GFP, retest of hits – S. cerevisiae, flow cytometry GFP, cherry picks, confirmation (AID 2272;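 active = GFP response above 150% of the DMSO control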;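 also: ratio of well signal to plate DMSO mean so 100% equals DMSO level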); conditions: S. cerevisiae MEP2-GFP strain, 3 h, at 10 µM, stronger effect = higher value
[4] = yeast AGP1-GFP fluorescence change, single-dose – cell-based, flow cytometry, S. cerevisiae, cherry picks, confirmation (AID 2273);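 also: median GFP channel fluorescence over the whole cell population gate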; conditions: S. cerevisiae AGP1-GFP strain, 3 h, at 10 µM
[5] = TOR pathway CIT2 reporter hit retest – S. cerevisiae, GFP fusion, cherry picks, mother/daughter gates, confirmation (AID 2274); conditions: S. cerevisiae CIT2-GFP strain, flow cytometry, 3 h, at 10 µM, stronger effect = higher value
[6] = measured here: daughter cell gate
[7] = measured here: mother cell gate
[8] = measured here: daughter cell gate response
[9] = measured here: mother cell gate response

Row | Structure (SMILES) | GFP response vs DMSO [1] | GFP response vs DMSO [1, 6] [%] | GFP response vs DMSO [1, 7] [%] | GFP response relative to DMSO [2] | GFP response relative to DMSO [2, 8] [%] | GFP response relative to DMSO [2, 9] [%] | GFP response vs DMSO [3] | GFP response, % of DMSO [4] | GFP response, % of DMSO [5] | GFP response, % of DMSO [5, 6] [%] | GFP response, % of DMSO [5, 7] [%]
1 | CC(=O)NC1(C(F)(F)F)C(=O)Nc2c1c(=O)[nH]c(=O)n2CCc1ccccc1 (stereo not drawn) | 99.6% (inactive) | 98.4 | 98.6 | 97% (inactive) | 97.5 | 97.3 | 107% (inactive) | 95.7% (inactive) | 88.6% (inactive) | 90.2 | 88.2
2 | CCCCNc1c(-c2ccc(SC(C)CC)cc2)nc2ccccn12 (stereo not drawn) | 94.2% (inactive) | 88.6 | 95.8 | 120% (inactive) | 114 | 124 | 109% (inactive) | 93.3% (inactive) | 92.6% (inactive) | 89.9 | 91.4
3 | Cc1cccc(NC(c2ccc(C)s2)c2ccc3ccc(C)nc3c2O)n1 (stereo not drawn) | 108% (inactive) | 120 | 98.6 | 140% (inactive) | 141 | 134 | 114% (inactive) | 94.9% (inactive) | 109% (inactive) | 121 | 94.4
4 | CCCn1c(=N)c(C(=O)NC2CCCC2)cc2c(=O)n3cccc(C)c3nc21 | 100% (inactive) | 85.2 | 78 | 96.2% (inactive) | 100 | 99.3 | 104% (inactive) | 104% (inactive) | 104% (inactive) | – | –
5 | C=CCOc1ccc(C(=O)n2cc(C(=O)OC)c3ccccc32)cc1 | 95.6% (inactive) | 97.1 | 96.4 | 96.7% (inactive) | 99.2 | 96.1 | 96.2% (inactive) | 101% (inactive) | 101% (inactive) | 103 | 101
6 | Cc1cc(N2CCOCC2)n2nc(C)c(-c3ccccc3)c2n1 | 103% (inactive) | 100 | 102 | 98.2% (inactive) | 95.9 | 97.3 | 101% (inactive) | 101% (inactive) | 98.8% (inactive) | 97.4 | 98.1
7 | CC[n+]1c(/C=C/c2ccc(N(C)C)cc2)ccc2ccccc21 | 99.4% (inactive) | 96.6 | 96.5 | 105% (inactive) | 104 | 106 | 118% (inactive) | 101% (inactive) | 97.3% (inactive) | 97.4 | 96.8
8 | CCCc1[nH]nc2c1C(c1ccc(OC(=O)N3CCOCC3)cc1)C(C#N)=C(N)O2 (stereo not drawn) | 98.2% (inactive) | 97.1 | 96.4 | 97.9% (inactive) | 94.4 | 94 | 100% (inactive) | 102% (inactive) | 101% (inactive) | – | –
9 | CCc1cccc2sc(N3CCN(C(=O)c4ccc([N+](=O)[O-])o4)CC3)nc12 | 82.5% (inactive) | 85.9 | 70.2 | 251% (active) | 125 | 222 | 172% (inactive) | 108% (inactive) | 108% (inactive) | 99.3 | 102
10 | Oc1ccc(-c2nc3ccccn3c2NCc2ccco2)cc1 | 96.8% (inactive) | 98.4 | 97.1 | 101% (inactive) | 99.2 | 99.3 | 102% (inactive) | 96.2% (inactive) | 103% (inactive) | 105 | 101
11 | COc1ccccc1C1CCN(Cc2c(C)[nH]c3ccccc23)CC1 | 103% (inactive) | 102 | 104 | 97% (inactive) | 95.9 | 96.2 | 99% (inactive) | 102% (inactive) | 98.8% (inactive) | 97.4 | 98.1
12 | O=C(Nc1ccc(F)cc1)c1cc2cc(Cl)ccc2[nH]1 | 97% (inactive) | 96.9 | 96.2 | 101% (inactive) | 97.6 | 94 | 100% (inactive) | 102% (inactive) | 99.7% (inactive) | – | 92.6
13 | CC(NCCS(=O)(=O)c1ccc(Cl)cc1)c1cccc(Cl)c1 (stereo not drawn) | 95.1% (inactive) | 96.4 | 94 | 97.7% (inactive) | 96 | 99.5 | 106% (inactive) | 98.2% (inactive) | 97.2% (inactive) | 97.6 | 98.2
14 | COC(=O)c1cccc(-n2c(CCC(=O)O)ccc2-c2cccs2)c1 | 99.2% (inactive) | 98.9 | 100 | 104% (inactive) | 103 | 103 | 98.8% (inactive) | 103% (inactive) | 97.2% (inactive) | 96.8 | 97.7
15 | CSc1ccc(/C=C/C(=O)c2c(O)cc(C)oc2=O)cc1 | 105% (inactive) | 106 | 103 | 131% (inactive) | 125 | 135 | 120% (inactive) | 96.3% (inactive) | – | – | –
16 | Cc1ccc(N(C(=O)CNC(=O)c2ccco2)C(C(=O)NC2CCCC2)c2cccnc2)cc1C (stereo not drawn) | 104% (inactive) | 100 | 108 | 95.7% (inactive) | 95.9 | 95.2 | 99% (inactive) | 105% (inactive) | 102% (inactive) | 99.2 | 102
